# Hit rate of the full screen: of about 300,000 compounds, about 4,400 (1.5%) were called active. This excerpt belongs to a sample that is enriched for actives. A number with no mark means an inactive call.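 The calls were made as follows: active = mean inhibition across valid replicates above about 55% (limit read from the data); inconclusive = mean below that limit but half or more replicates reach it; inactive = mean below it, under half of replicates reach it.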
# Assay: inhibitors of intracellular T. cruzi growth, primary screen, luminescence, NIH3T3 host cells (AID 1885);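 also: signal also drops with host cell toxicity which is not excluded here; 0% = plate median of DMSO wells and 100% = zero luminescence signal; higher percent means less beta-gal luminescence so fewer parasites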
# Conditions: T. cruzi beta-gal in NIH3T3, luminescence, 90 h; stronger effect = higher value; concentration not given here
# Procedure, shortened: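 Incubation – ≥90 h infection period, 3 h prior cell attachment · System – NIH/3T3 fibroblasts plus reporter T. cruzi · Doses – compound pinned at 50 nL/well, DMSO · Read-out basis – percent inhibition of parasite-derived β-gal signal · Signal – luminescent β-galactosidase signal after 60 min lysis · Also added – 5000 T. cruzi trypomastigotes/well · Medium – Low-serum DMEM with 2% FBS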
row,SMILES,inhibition
1,Nc1nc(Sc2ncccc2[N+](=O)[O-])n[nH]1,-19.9%
2,CCN(CC)c1ccc(S(=O)(=O)N2CCCCC2)cc1NC(=O)C1=COCCO1,61% (active)
3,Cc1cc(C)c2nc(SCCC#N)nc(C)c2c1,1.26%
4,CC(C)CN(C(=O)COC(=O)c1ccc(Cl)c(N)c1)c1c(N)n(Cc2ccccc2)c(=O)[nH]c1=O,10.2%
5,Cc1cc(C)c2nc3nc(C)cc(C)c3c(N)c2c1,58.9% (active)
6,COc1ccc(CNc2ccc3c(c2)CCC3)cc1OC,65.6% (active)
7,COc1ccc(CN2CCCC(CNC(=O)c3ccc(F)cc3)C2)cc1OC (configuration not stated),45.9%
8,Cc1ccccc1OCC(O)CN1CCN(c2ccccn2)CC1 (configuration not stated),0.87%
9,CC(NS(=O)(=O)c1ccc(Br)cc1)C(=O)NCC1CCCO1 (configuration not stated),0.0781%
10,CCN(C(=O)CSc1nnnn1-c1ccccc1OC)C1CCS(=O)(=O)C1 (configuration not stated),-11.8%
11,COc1ccc(Cl)cc1NC(=O)CN(C)C(=O)c1cc2ccccc2cc1OC,12.8%
12,CCc1ccccc1NC(=O)CN(c1ccc(OC)cc1OC)S(=O)(=O)c1ccccc1[N+](=O)[O-],58.4% (active)
13,CCCCN(C(=O)c1ccc(C)o1)c1c(N)n(CCCC)c(=O)[nH]c1=O,-0.399%
14,COC(=O)C1=C(C)Nc2ncnn2C1c1ccco1 (configuration not stated),-1.94%
15,CCC(Oc1ccccc1)C(=O)NCc1cccnc1 (configuration not stated),-4.42%
16,CCn1c(SCc2ccccc2)nc2cc(OC)c(OC)cc2c1=O,18.8%
17,COc1ccc(C(CNC(=O)c2cccc(NS(=O)(=O)c3ccc(C)c(F)c3)c2)N2CCCC2)cc1 (configuration not stated),-13.1%
18,COc1ccc(C2CC(c3ccccc3)=NN2C(=O)CSc2nccc(=O)[nH]2)cc1 (configuration not stated),-0.127%
19,CCCn1c(C)cc(-c2csc(NC(=O)CCc3nc4ccccc4c(=O)[nH]3)n2)c1C,5.04%
20,COc1cccc(COC(=O)C2CCN(S(=O)(=O)c3cccs3)CC2)c1OC,0.844%
21,CCn1nc(C)c(NC(=O)/C=C/c2ccc(OC)c(COc3ccc(Br)cc3)c2)c1C,68.5% (active)
22,Cc1cc(NC(=O)c2ccc(F)cc2)ccc1NC(=O)c1ccco1,14%
23,Cc1cc2c(C)nc(N/N=C/c3ccccc3)nc2o1,22.4%

row,SMILES,inhibition
1,O=C(Cn1cnc2c(cnn2-c2ccccc2)c1=O)NCc1ccccc1,-38.8%
2,CCCNC(=O)c1c(N)n(-c2ccc(S(N)(=O)=O)cc2)c2nc3ccccc3nc12,-22.9%
3,CN(CC(=O)Nc1ccc(F)cc1)CC(=O)Nc1ccc(Cl)c(S(=O)(=O)N2CCOCC2)c1,-1.87%
4,O=C1c2ccccc2C(=O)N1CC1c2ccccc2CCN1S(=O)(=O)c1ccccc1 (configuration not stated),-2.22%
5,O=C(Nc1cccc(NC(=O)c2ccco2)c1)c1cnccn1,21.9%
6,COc1ccc(-c2nc(CS(=O)(=O)CC(=O)NCc3cccc(Br)c3)c(C)o2)cc1,-6.3%
7,CC1=C(C(=O)OC2CCCCC2)C(c2cccnc2)n2ncnc2N1 (configuration not stated),61.7% (active)
8,Cc1nc([N+](=O)[O-])nn1C12CC3CC(CC(Br)(C3)C1)C2,59.3% (active)
9,Clc1ccc(-c2cc(C3CCNCC3)[nH]n2)c(Cl)c1,65.5% (active)
10,Cc1nc(Nc2ccc3c(c2)OCCO3)c2nnn(Cc3ccccc3Cl)c2n1,54.7% (active)
11,CC(=O)N(CCCN(C)C)c1nc2ccc(C)cc2s1,57.7% (active)
12,Cn1c2ccccc2c(=O)c2c(=O)n(Cc3ccco3)c(COc3ccccc3)nc21,62.2% (active)
13,CCOC(=O)/C(=C\c1ccc([N+](=O)[O-])cc1)C(=O)c1cc(C(C)=O)c(Nc2ccccc2)s1,55.8% (active)
14,COc1ccc(-c2cc(C(F)(F)F)nc(NCc3cccnc3)n2)cc1,49.2%
15,COc1ccccc1C(c1nnnn1C(C)(C)C)N1CCN(Cc2ccccc2)CC1 (configuration not stated),-3.59%
16,COc1cccc(NC(=S)NCc2ccccn2)c1,4.96%
17,S=C(NCc1ccc(Cl)cc1)NC12CC3CC(CC(C3)C1)C2,57.1% (active)
18,COc1ccc(-c2c(NC(=O)c3ccco3)oc3ccc(Cl)cc3c2=O)cc1,-16.1%
19,Cc1cc(OCCCN2CCN(Cc3ccccc3)CC2)ccc1[N+](=O)[O-],55.7% (active)
20,CC(=O)Nc1ccc(NC(=O)CSC2=NS(=O)(=O)c3ccccc3N2)cc1,0.486%
21,O=C(N/N=C/c1cccc(OC(=O)c2ccc([N+](=O)[O-])cc2)c1)c1cccnc1,-36.5%
22,CC1=NCCN1S(=O)(=O)c1cccc([N+](=O)[O-])c1,7.48%
23,COCCCNC(NC(=O)c1ccc(OC)cc1)C(Cl)(Cl)Cl (configuration not stated),-20.9%

row,SMILES,inhibition
1,N#CCN(C(=O)COC(=O)C1CC2CCCC(C1)C2=O)c1ccccc1 (configuration not stated),-10.6%
2,CCOC(=O)c1cnc(-n2nc(C)cc2C)nc1Nc1cccc(C(C)=O)c1,-12.3%
3,CN(C(=O)CN1C(=O)NC(C)(CCc2ccccc2)C1=O)c1ccccc1 (configuration not stated),-3.39%
4,COc1ccccc1NC(=O)C(C)OC(=O)c1ccc(-n2cnnn2)cc1 (configuration not stated),-5.21%
5,C/C(=N\NC(=O)c1ccccc1F)c1ccccn1,23.5%
6,N#Cc1cc([N+](=O)[O-])ccc1Oc1cccc(/C=N/NC(=O)c2ccc(Cl)cc2)c1,74.5% (active)
7,CCOc1ccc(NC(=O)CN(C)C(=O)c2c(C)noc2C)cc1OCC,0.476%
8,CC(C)(C)N1C(=O)[C@H]2[C@@H](c3ccc(Br)cc3)N3C(=O)N(c4cccc(Cl)c4)C(=O)[C@@]3(C)[C@H]2C1=O,-6.33%
9,Cc1c(Cl)cccc1NC(=S)N(Cc1ccccc1)Cc1cccnc1,18.3%
10,Cc1ccccc1NC(=O)C(C)OC(=O)CCC(=O)N(CC(C)C)c1c(N)n(CC(C)C)c(=O)[nH]c1=O (configuration not stated),0.843%
11,Cc1cc(C)c2nc(-c3ccco3)cc(C(=O)O)c2c1,-8.53%
12,COc1ccc(CCNC(=O)COC(=O)/C=C/c2cccs2)cc1OC,-3.17%
13,Cc1nc2nc(CSc3nc4ccccc4s3)cc(=O)n2[nH]1,-6.18%
14,CCCCOc1ccc(CSC(=N)N)cc1[N+](=O)[O-],38.2%
15,CCN(CC(=O)NCc1cccs1)S(=O)(=O)c1ccc(NC(C)=O)cc1,-2.26%
16,COc1ccc(-c2ccc(Nc3ccc(S(=O)(=O)N4CCCC4)cc3)nn2)cc1OC,14.2%
17,Cc1ccc(C)c(NC(=S)NNC(=S)Nc2ccc(C(C)C)cc2)c1,65.3% (active)
18,COc1ccc(NC(=O)N2CCCC(C(=O)Nc3ccccc3OC)C2)cc1 (configuration not stated),-10.9%
19,CCn1cc(/C=C(\NC(=O)c2ccc(C)cc2)C(=O)NCCN2CCOCC2)c2ccccc21,-0.43%
20,O=C(NCc1ccc(Cl)cc1)C(=O)NCC1CCCN1S(=O)(=O)c1cccs1 (configuration not stated),12.8%
21,CC(Oc1ccc(Br)cc1)C(=O)NCC(c1ccco1)N1CCCCC1 (configuration not stated),-0.255%
22,COc1ccc(OCc2cc(C(=O)NCC3(C)COC3)no2)c(Cl)c1,-0.702%
23,COc1cccc(N=c2oc3c(C)ncc(CO)c3cc2C(N)=O)c1,13.3%

row,SMILES,inhibition
1,O=C(Nc1ncc([N+](=O)[O-])s1)C1COc2ccccc2O1 (configuration not stated),-1.76%
2,CCS(=O)(=O)c1ccc(C(=O)NC)c(Cl)c1Cl,-1.91%
3,O=C(Nc1ccc(Sc2ccc(Br)cc2)cc1)c1ccco1,-17.4%
4,OCC(O)CN(c1ccccc1)c1ccccc1 (configuration not stated),-11.6%
5,CCCCCCc1cc2cc(-c3nnc(-c4ccccc4)o3)c(=O)oc2cc1O,0.529%
6,CCc1ccc(C(=O)NNC(=O)C2CCN(c3ncnc4sc(C)c(C)c34)CC2)cc1,24%
7,CC(=O)CC(CC(=O)NC1CCCCC1)c1ccccc1 (configuration not stated),-21.8%
8,CCOc1cnc(C(=O)NNC(=O)c2ccccc2Br)o1,-24%
9,O=C(CSc1ncn[nH]1)N/N=C/c1ccc(F)cc1,-12.6%
10,Cc1cccc(NC(=O)c2sc(-c3ccccc3)nc2-c2ccc([N+](=O)[O-])cc2)c1,55.5% (active)
11,CN=c1scc(-c2cc(OC)ccc2OC)n1/N=C/c1c(C)[nH]c2ccccc12,73.4% (active)
12,O=C(CCN1CCN(C/C=C/c2ccccc2)CC1)Nc1ccccc1Cl,33.5%
13,COc1ccccc1C(=O)COC(=O)CSCC(=O)Nc1cc(C)on1,-6.4%
14,COc1ccc(-c2nc3c(s2)CCc2onc(-c4ccc(Br)cc4)c2-3)cc1,-2.05%
15,CC(=O)c1ccc(S(=O)(=O)NCc2nnnn2-c2ccccc2)cc1,-4.22%
16,COCCn1cnc2c1c(=O)n(Cc1ccc(Br)cc1)c(=O)n2Cc1ccccc1,19.6%
17,Cc1ccc(C(=O)N2CCC(n3nccc3NC(=O)Nc3cccc(F)c3)CC2)cn1,-8.51%
18,O=C(NCCc1csc(-c2ccccc2)n1)c1ccccc1F,66.1% (active)
19,COc1ccc(C)cc1S(=O)(=O)Nc1cccc(Cl)c1Cl,8.72%
20,Cc1cc(C)c(-c2c(O)c3ccccc3n(C)c2=O)c(C)c1,-3.11%
21,COc1ccc(-c2cc(C(=O)N/N=C/c3cccnc3)c3ccccc3n2)c(OC)c1,-3.19%
22,Cc1ccc(NC(=O)CSc2cccc3cccnc23)c(C)c1,26.2%
23,Cc1ncc(CO)c(/C=N/NC(=O)c2cccc(S(=O)(=O)N3CCCC3)c2)c1O,-9.29%

# Reference: PubChem BioAssay AID1885 (Broad Institute, 2009)
